Compounds with a hit are over-represented: about 2.5% of the library has one in this group of screens.
ABCG2 inh: ABCG2 efflux pump inhibitors, primary screen, multiplex with ABCB1, IgMXP3 cells, flow cytometry | Broad substrate specificity ATP-binding cassette transporter ABCG2 (Homo sapiens), Q9UNQ0 | JC-1 efflux | inhibition, % at 6.6 µM | 190,000 compounds, 0.1% hits;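 active = inhibition above 80%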;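 also: 0% = DMSO and 100% = nicardipine control wells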
Target sequence (Q9UNQ0 whole entry, looked up): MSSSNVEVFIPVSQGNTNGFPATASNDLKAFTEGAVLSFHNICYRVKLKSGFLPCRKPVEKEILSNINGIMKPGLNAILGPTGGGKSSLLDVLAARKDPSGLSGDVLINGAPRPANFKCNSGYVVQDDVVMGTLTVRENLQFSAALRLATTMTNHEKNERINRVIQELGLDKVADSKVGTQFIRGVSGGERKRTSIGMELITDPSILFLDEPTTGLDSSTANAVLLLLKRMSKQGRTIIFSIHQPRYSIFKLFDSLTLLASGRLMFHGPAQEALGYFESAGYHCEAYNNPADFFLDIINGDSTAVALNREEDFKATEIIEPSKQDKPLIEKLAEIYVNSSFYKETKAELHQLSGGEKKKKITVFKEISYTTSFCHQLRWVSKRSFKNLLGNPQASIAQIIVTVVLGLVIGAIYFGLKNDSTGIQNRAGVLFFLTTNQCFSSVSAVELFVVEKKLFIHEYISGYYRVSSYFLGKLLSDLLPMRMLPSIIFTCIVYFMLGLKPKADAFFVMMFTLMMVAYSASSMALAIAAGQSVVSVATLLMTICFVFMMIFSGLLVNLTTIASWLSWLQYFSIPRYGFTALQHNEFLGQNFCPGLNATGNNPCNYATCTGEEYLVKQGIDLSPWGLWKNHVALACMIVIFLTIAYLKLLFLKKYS
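Test system: IgMXP3 (ABCG2) plus far-red-tagged CCRF-Adr (ABCB1) cells. Reagent: JC-1 dye as substrate. Timing: 10 min exposure at 25 °C with rotation, no wash. Measured by: flow cytometric JC-1 green MFI at 530 nm. Read-out: percent efflux inhibition, scaled nicardipine 100% to DMSO 0%. Control set: nicardipine and DMSO wells.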
MEKK2wt PB1 HTS: modulators of MEK5 binding to wildtype MEKK2, primary screen, biochemical, multiplex bead flow cytometry, Alexa488-MEK5; Alexa488-MEK5 binding to MEKK2 WT; actives lie on both sides; Mitogen-activated protein kinase kinase kinase 2 (Homo sapiens), Q9Y2U5; 290,000 compounds, 1.1% hits; AID 1531, 2009; binding response (% of control), % at 10 µM; in the data active = binding response below about 67% or above about 130%
MEKK2mut PB1 HTS: MEK5 binding signal on mutant MEKK2 PB1, primary screen, biochemical, multiplex bead flow cytometry, Alexa488-MEK5 | Alexa488-MEK5 binding to MEKK2 mutant | percent response, % at 10 µM | 290,000 compounds, 0.35% hits | AID 1530, 2009; in the data active = percent response above about 24%, passing the limit was not always enough
Efflux pump inh: inhibitors of Candida efflux pumps in yeast, primary screen, S. cerevisiae, Nile Red, multiplex; AID 485275, 2010; S. cerevisiae Candida pump triplex; 330,000 compounds, 0.44% hits; inhibition, % at 10 µM;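 active = plate passing quality check with inhibition over a set limit, or well fluorescence over plate mean plus 4 SD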;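 also: Nile Red retained in pooled yeast measured as flow cytometry median fluorescence; 0% = buffer negative control and 100% = Enniatin B positive control; higher means more Nile Red kept so more efflux inhibition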
MEKK3 PB1 HTS: modulators of MEKK3-MEK5 PB1 binding, primary screen, biochemical, wildtype MEKK3, multiplex bead flow cytometry, Alexa488-MEK5; binding response (% of control), % at 10 µM; 290,000 compounds, 1.4% hits; AID 1529, 2009; Mitogen-activated protein kinase kinase kinase 3 (Homo sapiens), Q99759; bead-based flow cytometry, Alexa488-MEK5 binding to MEKK3; actives lie on both sides; 0 = blocked by unlabeled MEK5, 100 = vehicle;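 active = binding response more than 3 SD above or below the average of its plate-row segment, actives on both sides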;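 also: Alexa488 bead fluorescence after subtracting the streptavidin-only scavenger bead signal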
ABCB1 block: ABCB1 efflux pump inhibitors, primary screen, cell-based, multiplex, flow cytometry, ABCG2 counter-screen. ATP-dependent translocase ABCB1 (Homo sapiens), P08183. CCRF-Adr cells, JC-1 efflux. inhibition, % at 6.6 µM. 190,000 compounds, 0.067% hits; in the data active = inhibition above about 40%;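 also: 0% = vehicle and 100% = reference inhibitor; higher value means more JC-1 retained so stronger ABCB1 efflux block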
MEKK2wt confirm: modulators of MEK5 binding to wildtype MEKK2, confirmation, biochemical, single concentration, multiplex bead flow cytometry. Alexa488-MEK5 binding to MEKK2 WT; actives lie on both sides. shares compounds with MEKK3 PB1 HTS. 5,900 compounds, 2.4% hits. binding response (% of control), % at 10 µM. AID 1892, 2009; in the data active = binding response below about 16% or above about 210%; inactive = in between
MEKK2mut-MEK5: mutant MEKK2 PB1-MEK5 binding signal retest – biochemical, single concentration, multiplex bead flow cytometry, confirmation | shares compounds with MEKK3 PB1 HTS | Alexa488-MEK5 binding to MEKK2 mutant | 5,900 compounds, 2% hits | percent response, % at 10 µM | AID 1893, 2009; in the data active = percent response mostly above about 71%, no sharp cut-off; inactive = mostly below about 38%;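 also: higher means compound restores mutant binding toward wildtype level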
MEKK3-MEK5 inh: MEKK3 wild-type PB1 binding to MEK5, inhibitors, confirmation, biochemical, bead multiplex flow cytometry, single concentration, wildtype; shares compounds with MEKK3 PB1 HTS; Alexa488-MEK5 binding to MEKK3; stronger effect = lower value; binding response (% of control), % at 10 µM; 5,900 compounds, 1.8% hits; AID 1894, 2009;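 active = binding response below 72% of control, or above a set upper limit, though filed actives all read lower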;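 also: 100% = DMSO only wells and 0% = binding blocked by excess unlabeled MEK5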
* = called active by the depositor; [ ] = another dose, or the depositor's remark.

`CCCC[C@@H](CNC)NC[C@H](Cc1ccc(O)cc1)NCCc1ccc(OCC)cc1` gave MEKK2wt PB1 HTS 153.0*, MEKK2mut PB1 HTS 5.0, Efflux pump inh 0.1, MEKK3 PB1 HTS 103.0, MEKK2wt confirm 142.0, MEKK2mut-MEK5 26.0 and MEKK3-MEK5 inh 102.0.
For CCc1nnc(NC(=O)CSc2ccc(-c3ccccc3OC)nn2)s1 the results were ABCG2 inh 1.2, MEKK2wt PB1 HTS 83.0, MEKK2mut PB1 HTS -3.0, Efflux pump inh -0.1, MEKK3 PB1 HTS 67.0*[inhibitor], ABCB1 block 0.3, MEKK2wt confirm 97.0, MEKK2mut-MEK5 -3.0 and MEKK3-MEK5 inh 100.0.
`CCCN1C(=O)/C(=C\C=C2/Sc3ccccc3N2CCO)SC1=S` gave ABCG2 inh -1.8, MEKK2wt PB1 HTS 33.0*[inhibitor], MEKK2mut PB1 HTS -17.0, Efflux pump inh 0.0, MEKK3 PB1 HTS 68.0*[inhibitor], ABCB1 block -0.6, MEKK2wt confirm 90.0, MEKK2mut-MEK5 -8.0 and MEKK3-MEK5 inh 96.0.
Screening CCC(=O)N1CC2(C)CN(C(=O)CC)CC(C)(C1)C2 returned ABCG2 inh 1.2, MEKK2wt PB1 HTS 122.0, MEKK2mut PB1 HTS 8.0, Efflux pump inh 0.0, MEKK3 PB1 HTS 129.0*, ABCB1 block -0.3, MEKK2wt confirm 100.0, MEKK2mut-MEK5 -3.0 and MEKK3-MEK5 inh 101.0.
For Nc1cc(=O)[nH]c(SCC(=O)NNC(=O)c2ccccc2)n1 the results were Efflux pump inh 0.3.
Screening Cc1ccc(-n2ncc3c(NNC(=O)Cc4ccccc4)ncnc32)cc1 returned ABCG2 inh 14.8, MEKK2wt PB1 HTS 108.0, MEKK2mut PB1 HTS 1.0, Efflux pump inh -0.1, MEKK3 PB1 HTS 143.0*, ABCB1 block 0.1, MEKK2wt confirm 104.0, MEKK2mut-MEK5 9.0 and MEKK3-MEK5 inh 106.0.
`Nc1nc(-c2c[nH]c3ccccc23)cs1` gave ABCG2 inh -0.5, MEKK2wt PB1 HTS -7.0*[inhibitor], MEKK2mut PB1 HTS 69.0*, Efflux pump inh -0.1, MEKK3 PB1 HTS 83.0, ABCB1 block -0.1, MEKK2wt confirm 83.0, MEKK2mut-MEK5 -3.0 and MEKK3-MEK5 inh 90.0.
`Cc1ccc2cc(CN(CC3CCCO3)C(=S)NCc3ccco3)c(=O)[nH]c2c1C` (stereo not drawn) gave ABCG2 inh 15.0, MEKK2wt PB1 HTS 95.0, MEKK2mut PB1 HTS -1.0, Efflux pump inh 0.9, MEKK3 PB1 HTS 97.0 and ABCB1 block 2.3.
`CCOc1ccc(C(=O)Nc2ccccc2CC)cc1[N+](=O)[O-]` gave ABCG2 inh 4.9, MEKK2wt PB1 HTS 87.0, MEKK2mut PB1 HTS -2.0, Efflux pump inh -0.5, MEKK3 PB1 HTS 50.0*[inhibitor], ABCB1 block 0.6, MEKK2wt confirm 94.0, MEKK2mut-MEK5 -26.0 and MEKK3-MEK5 inh 89.0.
